Consider 35 molecules from ChEMBL document CHEMBL1641493, “Discovery of fused 5,6-bicyclic heterocycles as γ-secretase modulators” (Bioorg Med Chem Lett, 2011).

Calls of active or inactive are those of the source. No cut-off for these calls is given here.

Test [1] concerns the target Gamma-secretase (Homo sapiens) (UniProt Q96BI3+Q9NZ42+Q8WW43+P49768+Q92542+P49810). The experiment in a line: Selectivity ratio of IC50 for gamma secretase-mediated total amyloid beta production to IC50 for gamma secretase-mediated amyloid beta42 production in HEK293 cells. The test is classed as cell-based. The gist of the method: (§1)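 HEK293 cells stably transfected with APPsw-lon (pcDNA3.1) treated with compound for 5 h. Aβ in the conditioned medium measured by MSD electrochemiluminescent sandwich immunoassay, using TAG-G2-11/biotin-4G8 for Aβ42 and TAG-W02/biotin-4G8 for total Aβ. IC50 values derived for each, and the ratio taken as total Aβ IC50 over Aβ42 IC50.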

A further test addresses Gamma-secretase. The experiment in a line: Inhibition of gamma secretase-mediated amyloid beta42 production in HEK293 cells by sandwich immunoassay. The test is classed as cell-based, Homo sapiens. The gist of the method:
as §1

In test [2] the test system is Rattus norvegicus. Briefly: Antialzheimer activity in CD rat assessed as decrease in amyloid beta42 level in CSF at 30 mg/kg, po after 3 hrs. It counts as functional. The gist of the method:
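Male CD rats (~100 g) given a single oral dose of 30 mg/kg formulated in 20% hydroxypropyl β-cyclodextrin. CSF sampled 3 h after dosing, stored at -80 °C, and CSF Aβ42 quantified with AlphaLISA amyloid assay kits. Effect expressed as % change in Aβ42.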

The test system of test [3] is Rattus norvegicus. The experiment in a line: Antialzheimer activity in CD rat assessed as decrease in amyloid beta42 level in brain at 30 mg/kg, po after 3 hrs. It counts as functional. The gist of the method: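 Male CD rats (~100 g) dosed orally at 30 mg/kg in 20% hydroxypropyl β-cyclodextrin, brains taken 3 h later and frozen on dry ice. Half cortex homogenized and extracted in 5 M guanidine-HCl/50 mM Tris-HCl pH 8, sonicated, and cleaned up by solid-phase extraction. Eluate dried and resuspended in PBS/0.5% Tween 20, then Aβ42 read by AlphaLISA. Result given as % change.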

For orientation: IC50 means the concentration that inhibits the measured activity by half. High values mean a need for much substance, low ones inhibition by little substance. Take `COc1cc(-c2nnc3n2CCCN3C(c2ccc(F)cc2)C2CC2)ccc1-n1cnc(C)c1` (stereo not drawn): in test [1], the Ratio IC50 came out at 1. Also, on Gamma-secretase, the IC50 was determined as 16400 nM.
As for `COc1cc(-c2nnc3n2CCCN3Cc2ccc(F)c(F)c2)ccc1-n1cnc(C)c1`, in test [1], the Ratio IC50 was 36. For the same molecule, the half-maximal inhibitory concentration (IC50) on Gamma-secretase is 552 nM.
With `COc1cc(-c2nnc3n2CCCN3C(=O)C(C)c2ccc(F)cc2)ccc1-n1cnc(C)c1` (stereo not drawn), the Ratio IC50 in test [1] stood at 41. Inhibition at Gamma-secretase was half-maximal at 485 nM (IC50).
For `CC[C@H](c1cc(F)c(F)c(F)c1)N1CCCc2c(-c3ccc(-n4cnc(C)c4)c(OC)c3)n[nH]c21`, the Ratio IC50 in test [1] is 96. Moreover, the IC50 at Gamma-secretase was found to be 209 nM.
Take `COc1cc(-c2nnc3n2CCCN3Cc2ccc(C#N)cc2)ccc1-n1cnc(C)c1`: the Ratio IC50 in test [1] came to 3. The same molecule showed an IC50 against Gamma-secretase of 2530 nM.
For `CCCC(c1ccc(F)cc1)N1CCCn2c(-c3ccc(-n4cnc(C)c4)c(OC)c3)nnc21` (stereo not drawn), in that order: 138 and 145 nM.
For `COc1cc(-c2onc3c2CCCN3Cc2cc(F)cc(F)c2)ccc1-n1cnc(C)c1`, in that order: 46 and 440 nM.
As to `CCC(c1cc(F)c(F)c(F)c1)N1CCCc2c(-c3ccc(-n4cnc(C)c4)c(OC)c3)n[nH]c21` (stereo not drawn), the Ratio IC50 in test [1] came to 99. The same molecule displayed an IC50 against Gamma-secretase of 201 nM.
Turning to `CCCCCN1CCCn2c(-c3ccc(-n4cnc(C)c4)c(OC)c3)nnc21`, the Ratio IC50 in test [1] came out at 14. For the same molecule, at Gamma-secretase, the midpoint of inhibition, the IC50, lay at 1410 nM.
The inhibition in vivo is the percentage by which the read-out fell short of the control. For `CC[C@@H](c1cc(F)c(F)c(F)c1)N1CCCc2c(-c3ccc(-n4cnc(C)c4)c(OC)c3)n[nH]c21`, the Ratio IC50 in test [1] stood at 164. In addition, the inhibition in vivo at 30 mg/kg in the test on Rattus norvegicus [2] is 26%. Moreover, the IC50 on Gamma-secretase was 122 nM.
`COc1cc(-c2nnc3n2CCCN3C(=O)c2ccc(F)cc2)ccc1-n1cnc(C)c1`: the Ratio IC50 in test [1] was determined as 1. Besides, the IC50 against Gamma-secretase came out at 19300 nM.
As to `COc1cc(-c2noc3c2CCCN3[C@@H](C)c2cc(F)c(F)c(F)c2)ccc1-n1cnc(C)c1`, the Ratio IC50 in test [1] turned out to be 37. In addition, the IC50 against Gamma-secretase came to 540 nM.
With `CCCCC(=O)N1CCCn2c(-c3ccc(-n4cnc(C)c4)c(OC)c3)nnc21`, the Ratio IC50 in test [1] is 10. This molecule also came in with an IC50 against Gamma-secretase of 2070 nM.
For `COc1cc(-c2nnc3n2CCCN3C(C)c2ccc(F)cc2)ccc1-n1cnc(C)c1` (stereo not drawn), in test [1], the Ratio IC50 worked out at 39. On Gamma-secretase, this molecule came in with an IC50 of 509 nM.
Regarding `COc1cc(-c2nnc3n2CCCN3C(=O)N2CCOCC2)ccc1-n1cnc(C)c1`, the Ratio IC50 in test [1] worked out at 1. At Gamma-secretase, this molecule yielded an IC50 of 20000 nM.
For `COc1cc(-c2noc3c2CCCN3[C@H](C)c2ccc(F)cc2)ccc1-n1cnc(C)c1` the same measures were 14 and 1390 nM.
Regarding `COc1cc(-c2onc3c2CCCN3[C@@H](C)c2ccc(F)cc2)ccc1-n1cnc(C)c1`, the Ratio IC50 in test [1] is 38. The IC50 against Gamma-secretase was found to be 465 nM.
On to `COc1cc(-c2nnc3n2CCCN3Cc2ccc(F)cc2)ccc1-n1cnc(C)c1`, for which the Ratio IC50 in test [1] was 31. In addition, at Gamma-secretase, the IC50 was 649 nM.
On to `CCC(c1ccc(F)cc1)N1CCCn2c(-c3ccc(-n4cnc(C)c4)c(OC)c3)nnc21` (stereo not drawn), for which the Ratio IC50 in test [1] was determined as 128. At Gamma-secretase, this molecule registered an IC50 of 156 nM.
On to `COc1cc(-c2n[nH]c3c2CCCN3C(C)c2ccc(F)cc2)ccc1-n1cnc(C)c1` (stereo not drawn), for which, in test [1], the Ratio IC50 turned out to be 46. Moreover, it took 164 nM to reach half-maximal inhibition against Gamma-secretase (IC50).
`COc1cc(-c2onc3c2CCCN3Cc2ccc(F)cc2)ccc1-n1cnc(C)c1`: in test [1], the Ratio IC50 turned out to be 48. Further, the inhibition result in the test on Rattus norvegicus [3] and in the test with Rattus norvegicus [2] was “inactive” throughout. Also, on Gamma-secretase, half-maximal inhibition (IC50) was put at 356 nM.
Turning to `COc1cc(-c2noc3c2CCCN3[C@@H](C)c2ccc(F)cc2)ccc1-n1cnc(C)c1`, the Ratio IC50 in test [1] was determined as 29. Besides, on Gamma-secretase, the IC50 amounted to 448 nM.
For `COc1cc(-c2nnc3n2CCCN3C(c2ccccc2)C2CC2)ccc1-n1cnc(C)c1` (stereo not drawn), in that order: 1 and 20000 nM.
Regarding `COc1cc(-c2nnc3n2CCCN3C(C)c2cc(F)c(F)c(F)c2)ccc1-n1cnc(C)c1` (stereo not drawn), the Ratio IC50 in test [1] is 165. Besides, on Gamma-secretase, inhibition was half-maximal at 116 nM (IC50).
For the molecule `COc1cc(-c2nnc3n2CCCN3Cc2ccc(Cl)c(Cl)c2)ccc1-n1cnc(C)c1`, the Ratio IC50 in test [1] turned out to be 159. This molecule also registered an IC50 against Gamma-secretase of 126 nM.
On to `CC[C@@H](c1ccc(F)cc1)N1CCCc2c(-c3ccc(-n4cnc(C)c4)c(OC)c3)noc21`, for which the Ratio IC50 in test [1] came out at 17. This molecule also yielded an IC50 at Gamma-secretase of 875 nM.
For `COc1cc(-c2onc3c2CCCN3[C@@H](C)c2ccccc2)ccc1-n1cnc(C)c1` the same measures were 37 and 537 nM.
With `COc1cc(-c2nnc3n2CCCN3CCc2ccc(F)cc2)ccc1-n1cnc(C)c1`, in test [1], the Ratio IC50 amounted to 32. In addition, on Gamma-secretase, the IC50 was 619 nM.
Regarding `COc1ccc(CN2CCCn3c(-c4ccc(-n5cnc(C)c5)c(OC)c4)nnc32)cc1`, the Ratio IC50 in test [1] was 14. This molecule also returned an IC50 against Gamma-secretase of 1410 nM.
On to `COc1cc(/C=C2\CCCN([C@@H](C)c3ccc(F)cc3)C2=O)ccc1-n1cnc(C)c1`, for which the values for the inhibition in vivo at 30 mg/kg with Rattus norvegicus [3] and in the test on Rattus norvegicus [2] were 44% and 55%, respectively.
Turning to `COc1cc(-c2noc3c2CCCN3[C@@H](C)c2cc(F)cc(F)c2)ccc1-n1cnc(C)c1`, the Ratio IC50 in test [1] turned out to be 21. In addition, at Gamma-secretase, the midpoint of inhibition, the IC50, lay at 935 nM.
For `COc1cc(-c2nnc3n2CCCN3C(=O)Cc2ccc(F)cc2)ccc1-n1cnc(C)c1` the same measures were 10 and 1920 nM.
For `COc1cc(-c2nnc3n2CCCN3S(=O)(=O)c2ccc(F)cc2)ccc1-n1cnc(C)c1` the same measures were 9 and 2210 nM.
For `COc1cc(-c2nnc3n2CCCN3C(C)c2c(F)cc(F)cc2F)ccc1-n1cnc(C)c1` (stereo not drawn) the same measures were 58 and 342 nM.
For the molecule `COc1cc(-c2nnc3n2CCCN3)ccc1-n1cnc(C)c1`, the Ratio IC50 in test [1] is 1. Also, the IC50 at Gamma-secretase is 20000 nM.
